Bioassay records: PubChem, several laboratories
Rows were chosen to be rich in hits. Some 1.5% of all compounds tested hit in one or more screens of this group.
CHT allo act: allosteric activators of human choline transporter CHT; B-score at 10 µM; 310,000 tested, 0.49% active; CHT-expressing cells, membrane potential dye, choline EC20; active compounds read high; LV-AA mutant CHT in HEK293 cells; Q9GZV3;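 active means initial fluorescence not abnormally high and integrated response B-score, plate-corrected, over 3 SD above library mean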
Target sequence (Q9GZV3 whole entry, looked up): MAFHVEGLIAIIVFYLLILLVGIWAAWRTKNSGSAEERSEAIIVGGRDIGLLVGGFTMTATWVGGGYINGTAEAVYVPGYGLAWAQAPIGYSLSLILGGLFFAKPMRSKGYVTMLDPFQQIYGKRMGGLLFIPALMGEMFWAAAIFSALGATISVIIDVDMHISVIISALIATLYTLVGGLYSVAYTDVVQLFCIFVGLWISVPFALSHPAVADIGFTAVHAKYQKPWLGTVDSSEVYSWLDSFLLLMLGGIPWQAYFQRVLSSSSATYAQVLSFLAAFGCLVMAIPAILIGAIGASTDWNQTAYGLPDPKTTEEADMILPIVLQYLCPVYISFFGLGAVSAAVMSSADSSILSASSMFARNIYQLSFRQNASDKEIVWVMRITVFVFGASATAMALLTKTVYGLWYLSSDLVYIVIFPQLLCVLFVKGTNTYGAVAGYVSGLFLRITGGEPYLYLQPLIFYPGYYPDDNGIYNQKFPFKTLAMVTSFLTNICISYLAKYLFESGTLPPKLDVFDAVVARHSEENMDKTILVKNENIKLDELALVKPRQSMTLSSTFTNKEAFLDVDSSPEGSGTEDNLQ
T cell HTS: modulates CD8 T cell binding to vesicles | 330,000 tested, 0.068% active | AID 2052 | 2C CD8+ T cell-vesicle binding, flow cytometry; active compounds read low | response (vesicle binding), % at 7 µM;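 active means response, share of CD8 T cells binding vesicles, and their 90th percentile fluorescence all below set limits, cut at about 80% in these data, passing the limit was not always enough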;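 further: values below 100% mean blocked vesicle binding to the CD8+ T cells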
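Material: murine 2C transgenic CD8+ T lymphocytes / Also added: QL9-peptide-loaded Drosophila micro-vesicles bearing Ld, ICAM-1 and B7-1 / Schedule: binding step 1.5 h, 37 °C, antibody labelling 20 min, ice / Signal: flow cytometry, PE anti-B7-1 (FL2) versus Alexa647 anti-CD8 (FL8), PFA-fixed / Evaluation: percent CD8+ FL2 mean versus row control / Benchmarks: naked versus QL9-loaded vesicles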
VLA-4 inh: inhibition in a human VLA-4 binding assay | 330,000 tested, 0.2% active | P13612 | VLA-4 expressing cells, ligand binding flow cytometry | inhibition, % (about 7 µM as worked out from the volumes in the protocol); in the data active means inhibition above about 50%
CHT inh: inhibits the human high affinity choline transporter | Q9GZV3 | CHT-expressing cells, membrane potential dye, choline response; active compounds read low | B-score at 10 µM | 310,000 tested, 0.86% active;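 active means B-score over 3 SD under the library average, and starting fluorescence ratio not unusually high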;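 further: choline stimulus applied at its EC90 after an EC20 pre-addition; B-score computed on integrated fluorescence ratio after choline addition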
CHT inh conf: confirmation of human choline transporter CHT inhibitors; CHT activity remaining % of control (active compounds read low), % at 10 µM; CHT-expressing cells, choline membrane potential dye; LV-to-AA substituted CHT, HEK293 cells; 2,400 tested, 70% active; shares compounds with CHT inh; AID 493221;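 active means choline transporter activity left, mean of duplicates at 10 µM, below buffer-only control mean minus 3 SD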;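 further: depolarization triggered by choline at its EC90 following an EC20 pre-addition; 0% = hemicholinium-3 full block and 100% = buffer-only control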
HEK293 CHT ctr: activity in parental HEK293 cells lacking CHT; shares compounds with CHT inh; membrane potential dye, choline response; active = decrease or increase beyond buffer ±3SD; membrane potential ratio readout (active if shifted either direction beyond buffer ±3SD; no single direction) at 10 µM; 2,400 tested, 4% active; AID 493222;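 further: parental cells lack the transporter so any hit is non-specific; ratio is peak minus trough fluorescence over baseline after EC90 choline challenge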
CHT activ conf: human CHT activation, confirmatory screen | activation, % at 10 µM | CHT-expressing cells, membrane potential dye fluorescence (FDSS); % of choline EC20–EC90 response window; HEK293 expressing CHT LV-AA mutant; choline added at its EC20 | AID 504833 | shares compounds with CHT allo act | 2,500 tested, 91% active;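 active means primary screen active, with duplicate mean activation above negative control mean plus 3 SD, cut at about 11% in these data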
HEK293 MP dye: CHT activator counter-screen hit in parental HEK293 cells; shares compounds with CHT allo act; membrane potential dye fluorescence (FDSS); measured after EC20 choline addition; ratio readout change at 10 µM, hits read low; 2,500 tested, 62% active;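 active means duplicate-averaged ratio beyond 3 SD from buffer wells, up or down, though filed actives are nearly all decreases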
Active calls of the source: *; i = inactive; nt = no result given.

SMILES	CHT allo act	T cell HTS	VLA-4 inh	CHT inh	CHT activ conf	HEK293 MP dye	others
Cc1ccc(-c2cc(-c3ccccc3)cc(-c3ccccc3)[n+]2-c2ccc(C(=O)O)cc2)cc1	i	168	-97	i	nt	nt
CN(C)c1cccc2c(C#N)ccc(N(C)C)c12	7.8*	408	-4	i	66*	-69*
CCCCCn1c(NC(=O)c2ccco2)c(C(=O)OCC)c2nc3ccccc3nc21	i	132	-8	-5.6*	nt	nt	CHT inh conf=i;HEK293 CHT ctr=i
O=C(O)c1ccc(-[n+]2c(-c3ccccc3)cc(-c3ccccc3)cc2-c2ccccc2)cc1	i	i	-4	i	nt	nt
CCN(C(=O)COC(=O)Cc1ccccc1)c1c(N)n(Cc2ccccc2)c(=O)[nH]c1=O	nt	626	-7	nt	nt	nt
CCOC(=O)c1ccc2c(c1)n(Cc1ccccc1)c(C)[n+]2CC	8.1*	276	13	i	47*	-51*
CNC(=S)N(C)CCc1cc2c(c(OC)c1C=C1C(=O)NC(=O)NC1=O)OCO2	7.3*	i	2	i	51*	-56*
Clc1cccc(N2CCNCC2)n1	i	197	1	i	nt	nt
Cc1ccc(-c2nc(N(C)C3CCN(C)CC3)c3ccccc3n2)cc1	i	349	16	i	37*	-68*
Cc1ccccc1CCNCc1cc2cccc(C)c2[nH]c1=O	i	197	0	-8.7*	nt	nt	CHT inh conf=18%*;HEK293 CHT ctr=i
CCC(C)/C=C(C)/C=C/C1=CC2=C(Cl)C(=O)C(C)(OC(C)=O)C(=O)C2=CO1 (stereo unspecified)	i	388	16	-8.4*	nt	nt	CHT inh conf=24%*;HEK293 CHT ctr=i
Cc1cc(N2CCNCC2)nc2ccccc12	7.5*	205	30	i	60*	-65*
CCn1c(C)c(C(=O)Nc2ccc(OC)cc2)c2cc(OC)ccc21	i	206	7	i	nt	nt
Cc1cc(/C=C2\C(=O)NC(=O)N(Cc3ccco3)C2=O)c(C)n1-c1ccc(C(=O)O)cc1	i	115	27	-6.3*	nt	nt	CHT inh conf=61%*;HEK293 CHT ctr=i
COC(=O)c1cc(C(O)(C(=O)OC)C(F)(F)F)c(/N=C/N(C)C)s1 (stereo unspecified)	i	914	10	i	nt	nt
N=c1c[n+](CC23CC4CC(CC(C4)C2)C3)[n-]o1	i	297	1	-5.6*	nt	nt	CHT inh conf=37%*;HEK293 CHT ctr=i
COc1ccc(Cc2nccc3cc(OC)c(OC)cc23)cc1OC	8.6*	84	15	i	59*	-66*
Oc1ccc(C[C@H]2NCCc3cc(O)c(O)cc32)cc1O	i	291	-3	-6.5*	nt	nt	CHT inh conf=28%*;HEK293 CHT ctr=i
COC(=O)CC1(CC(=O)OC)C(=O)N(c2ccccc2)C(=O)N(c2ccccc2)C1=O	i	296	4	i	nt	nt
CCN1CCN(C(=O)COc2ccc3oc4c(c3c2)CCCC4)CC1	nt	316	12	nt	nt	nt
CC1CCC/C=C/C2CC(O)CC2C(O)/C=C/C(=O)O1 (stereo unspecified)	i	236	-5	-6.6*	nt	nt	CHT inh conf=46%*;HEK293 CHT ctr=i
O=C(c1c[nH]c2ccc(S(=O)(=O)N3CCOCC3)cc2c1=O)N1CCC2(CC1)OCCO2	i	i	1	i	nt	nt
CCc1ccc(C2=NN(CCC(=O)N3CCC4(CC3)OCCO4)C(=O)CC2)cc1	i	0	2	i	nt	nt
COC(=O)C1=C(c2cccc(C#N)c2)C[C@@H]2CC[C@H]1N2C(=O)NCCOc1ccccc1Cl	nt	316	0	nt	nt	nt
O=C(c1ccco1)c1cn(Cc2ccc(Cl)cc2)c2ccccc12	i	346	12	i	18*	i
SMILES	CHT allo act	T cell HTS	VLA-4 inh	CHT inh	CHT activ conf	HEK293 MP dye	others
CN1CCN(C(=O)O[C@H]2c3nccnc3C(=O)N2c2ccc(Cl)cn2)CC1	6.9*	282	2	i	84*	-44*
CCCCCCCCn1sccc1=O	nt	326	36	nt	nt	nt
c1cc2n(c1)-c1c(ccc3c1OCO3)CNC2c1ccc2c(c1)OCO2 (stereo unspecified)	i	372	22	i	nt	nt
Cc1nonc1OCCNCCNc1ccc([N+](=O)[O-])c2cccnc12	i	186	20	i	30*	-63*
COc1cc(/C=C/c2nc3ccccc3c(=O)n2-c2ccc(O)cc2)ccc1O	i	194	-93	i	18*	i
COc1ccc(-c2cc(-c3ccccc3)[n+](C)c(-c3ccccc3)c2)cc1	i	191	11	i	35*	i
CCCNC(=O)N1[C@H]2CC[C@@H]1C(C(=O)OC)=C(c1ccc(OC)c(OC)c1)C2	nt	350	4	nt	nt	nt
C/C(=N\N=C(N)N)c1ccccc1	i	147	0	-9.9*	nt	nt	CHT inh conf=18%*;HEK293 CHT ctr=i
CN1CCN(c2c(F)cc([N+](=O)[O-])c(N)c2Br)CC1	6.6*	164	3	i	46*	-49*
O=c1c2ccccc2[se]n1-c1ccccc1	i	517	-1	i	nt	nt
CC1CCCCN1Cc1c[nH]c2ccccc12 (stereo unspecified)	i	422	-3	-5.7*	nt	nt	CHT inh conf=i;HEK293 CHT ctr=i
COc1cc2c(cc1OC)-c1c(OC)c(OC)cc3c1[C@H](C2)N(C)CC3	7.6*	713	-3	i	44*	-73*
Cc1c(C(=O)Nc2ccccc2)c2cc(O)ccc2n1Cc1ccccc1	i	302	0	i	nt	nt
CCOC(=O)c1c(N)n(CCCOC(=O)c2ccco2)c2nc3ccccc3nc12	i	107	14	i	nt	nt
COC(=O)C1C2c3ccccc3C(c3ccccc32)C1C(=O)OC (stereo unspecified)	i	219	3	i	nt	nt
COc1c2c(cc3c1OCO3)CC[N+](C)=C2	9.2*	336	-12	i	58*	-60*
COC(=O)c1c2[n+](cc3cc(OC)c(OC)cc13)CCc1cc(OC)c(OC)cc1-2	i	365	-4	i	44*	-49*
Cc1cc(/C=C2\C(=O)NC(=O)N(Cc3ccco3)C2=O)c(C)n1-c1ccc(O)cc1	i	176	9	i	nt	nt
COc1ccc2c(c1OC)CN1CCc3cc4c(cc3[C@H]1C2)OCO4	nt	0	0	nt	nt	nt
CC[C@H](C)/C=C(C)/C=C/C1=CC2=C(Cl)C(=O)[C@@](C)(OC(C)=O)C(=O)C2=CO1	i	358	25	i	nt	nt
